Active and inactive are the calls of the source. The calls are words filed in the database; no cut-off is given here.
Assays:
[1] = system: Plasma; experiment: Drug level in Sprague-Dawley rat plasma treated with N-(2-(4Z,7Z,10Z,13Z,16Z,19Z)-docosa-4,7,10,13,16,19-hexaenamidoethyl)-2-hydroxybenzamide at 300 mg/kg, po measured up to 24 hrs post dose; format: ADME, organism-based; conditions: in vivo
Procedure, shortened: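 Single oral dose of 300 mg/kg to Sprague Dawley rats. Plasma collected at 0, 0.5, 1, 2, 4, 8 and 24 hr. Analytes were the parent, the salicylate-linker and linker-DHA metabolites, salicylic acid and salicyluric acid; Cmax and AUClast derived.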

[2] = Cmax in portal vein cannulated Sprague-Dawley rat at 30 mg/kg, po measured up to 140 mins; format: ADME, organism-based; parameters: dose 30 mg/kg, route oral; conditions: portal vein blood
Procedure, shortened: (§1)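 Sprague Dawley rats surgically fitted with indwelling jugular vein and portal vein cannulas; oral dosing, then serial blood draws from both portal and jugular veins at 10, 20, 40 min and 1, 2, 4, 6 hr post dose; plasma analysed for parent and metabolites by LC/MS/MS.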

[3] = Cmax in jugular vein cannulated Sprague-Dawley rat at 30 mg/kg, po measured up to 140 mins; format: ADME, organism-based; parameters: dose 30 mg/kg, route oral; conditions: jugular vein blood; procedure, shortened: as §1
[4] = system: Rattus norvegicus; experiment: Cmax in portal vein cannulated Sprague-Dawley rat assessed nicotinuric acid at 30 mg/kg, po measured up to 140 mins; format: ADME, organism-based; parameters: dose 30 mg/kg, route oral; conditions: in vivo; procedure, shortened: as §1
[5] = system: Rattus norvegicus; experiment: Cmax in jugular vein cannulated Sprague-Dawley rat assessed nicotinuric acid at 30 mg/kg, po measured up to 140 mins; format: ADME, organism-based; parameters: dose 30 mg/kg, route oral; conditions: in vivo; procedure, shortened: as §1
[6] = system: Rattus norvegicus; experiment: Cmax in portal vein cannulated Sprague-Dawley rat assessed as N-(2-(methylamino)ethyl)nicotinamide at 30 mg/kg, po measured up to 140 mins; format: ADME, organism-based; parameters: dose 30 mg/kg, route oral; conditions: in vivo, BLD = below limit of detection; procedure, shortened: as §1
[7] = system: Rattus norvegicus; experiment: Cmax in jugular vein cannulated Sprague-Dawley rat assessed as N-(2-(methylamino)ethyl)nicotinamide at 30 mg/kg, po measured up to 140 mins; format: ADME, organism-based; parameters: dose 30 mg/kg, route oral; conditions: in vivo, BLD = below limit of detection; procedure, shortened: as §1
[8] = system: Liver; experiment: Drug uptake in Sprague-Dawley rat liver at 100 mg/kg, po qd for 3 days measured 4 hrs post last dose; format: ADME, organism-based; conditions: in vivo
Procedure, shortened: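 Sprague Dawley rats (n = 6) dosed 100 mg/kg once daily for 3 days; plasma and tissues collected four hours after the last dose and analysed for parent compound and metabolites.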

[9] = Drug uptake in endoplasmic reticulum of CellLight ER-RFP-treated human HuH7 cells at 25 uM after 30 mins by DAPI staining-based confocal microscopy in presence of endocytosis inhibitor dynasore; format: ADME, cell-based; conditions: huh-7, 0.5 h
Procedure, shortened: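 HuH-7 cells were transduced with CellLight ER-RFP BacMam 2.0 for 48 h and pretreated with 80 µM dynasore. They were then exposed to compound for 30 min, fixed in 4% formaldehyde for 2 min at 37 °C and mounted with anti-fade DAPI. Imaging was by confocal microscopy with a 63X lens.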

[10] = Drug uptake in lysosomes of CellLight ER-RFP/BacMam 2-treated human HuH7 cells at 25 uM after 30 mins by DAPI staining-based confocal microscopy; format: ADME, cell-based, Lysosome; conditions: huh-7, 0.5 h
Procedure, shortened: (§2)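 HuH-7 hepatocellular carcinoma cells were plated overnight in DMEM with 10% FBS. They were transduced for 48 h with BacMam CellLight ER-RFP or Late Endosomes-RFP organelle markers. Cells were then exposed for 30 min to fluorescent cis-parinaric acid conjugate in DMEM at 25 µM. They were fixed in 4% paraformaldehyde for 2 min at 37 °C, washed with PBS, mounted with anti-fade DAPI and imaged by confocal microscopy at 63X.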

[11] = Drug uptake in endoplasmic reticulum of CellLight ER-RFP/BacMam 2-treated human HuH7 cells at 25 uM after 30 mins by DAPI staining-based confocal microscopy; format: ADME, cell-based; conditions: huh-7, 0.5 h
Procedure, shortened: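 HuH-7 cells were plated overnight in 10% FBS DMEM and transduced with CellLight ER-RFP BacMam 2.0 for 48 h. They were then exposed to fluorescent conjugate at 25 µM in DMEM for 30 min, fixed in 4% paraformaldehyde for 2 min at 37 °C and washed with PBS. Imaging was by confocal microscopy with a 63X lens.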

[12] = target: T1, Fatty-acid amide hydrolase 1 (Homo sapiens, UniProt O00519); experiment: Drug metabolism in human HepG2 cells assessed as FAAH-mediated compound hydrolysis by measuring level of deuterium-labelled EPA-d5 released at 50 uM by LC/MS-MS analysis; format: ADME, cell-based; conditions: hepg2, 50 µM, TDE = time-dependent effect
T1 sequence (O00519 whole entry): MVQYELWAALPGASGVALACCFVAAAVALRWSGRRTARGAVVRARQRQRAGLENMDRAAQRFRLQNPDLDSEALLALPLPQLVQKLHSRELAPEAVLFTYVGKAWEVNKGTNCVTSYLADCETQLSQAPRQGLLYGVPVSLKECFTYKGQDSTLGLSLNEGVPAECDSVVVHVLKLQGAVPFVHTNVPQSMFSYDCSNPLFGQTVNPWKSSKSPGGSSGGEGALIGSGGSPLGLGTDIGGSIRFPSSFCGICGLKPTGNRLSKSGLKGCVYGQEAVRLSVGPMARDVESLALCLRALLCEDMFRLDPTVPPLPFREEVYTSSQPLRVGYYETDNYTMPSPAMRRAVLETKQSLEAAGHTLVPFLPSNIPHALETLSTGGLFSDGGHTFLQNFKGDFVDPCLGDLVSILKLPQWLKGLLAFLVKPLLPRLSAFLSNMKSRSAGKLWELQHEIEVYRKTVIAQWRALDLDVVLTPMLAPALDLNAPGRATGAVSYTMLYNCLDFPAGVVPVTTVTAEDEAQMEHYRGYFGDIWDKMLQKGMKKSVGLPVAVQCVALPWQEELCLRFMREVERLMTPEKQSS

[13] = species on record: Mus musculus; conditions: 3.2 mM
[14] = target: T2, Sterol regulatory element-binding protein 2 (Homo sapiens) (UniProt Q12772); experiment: Inhibition of SREBP2 maturation in human HepG2 cells at 50 uM after overnight incubation by immunoblot analysis; format: cell-based
T2 sequence (whole entry): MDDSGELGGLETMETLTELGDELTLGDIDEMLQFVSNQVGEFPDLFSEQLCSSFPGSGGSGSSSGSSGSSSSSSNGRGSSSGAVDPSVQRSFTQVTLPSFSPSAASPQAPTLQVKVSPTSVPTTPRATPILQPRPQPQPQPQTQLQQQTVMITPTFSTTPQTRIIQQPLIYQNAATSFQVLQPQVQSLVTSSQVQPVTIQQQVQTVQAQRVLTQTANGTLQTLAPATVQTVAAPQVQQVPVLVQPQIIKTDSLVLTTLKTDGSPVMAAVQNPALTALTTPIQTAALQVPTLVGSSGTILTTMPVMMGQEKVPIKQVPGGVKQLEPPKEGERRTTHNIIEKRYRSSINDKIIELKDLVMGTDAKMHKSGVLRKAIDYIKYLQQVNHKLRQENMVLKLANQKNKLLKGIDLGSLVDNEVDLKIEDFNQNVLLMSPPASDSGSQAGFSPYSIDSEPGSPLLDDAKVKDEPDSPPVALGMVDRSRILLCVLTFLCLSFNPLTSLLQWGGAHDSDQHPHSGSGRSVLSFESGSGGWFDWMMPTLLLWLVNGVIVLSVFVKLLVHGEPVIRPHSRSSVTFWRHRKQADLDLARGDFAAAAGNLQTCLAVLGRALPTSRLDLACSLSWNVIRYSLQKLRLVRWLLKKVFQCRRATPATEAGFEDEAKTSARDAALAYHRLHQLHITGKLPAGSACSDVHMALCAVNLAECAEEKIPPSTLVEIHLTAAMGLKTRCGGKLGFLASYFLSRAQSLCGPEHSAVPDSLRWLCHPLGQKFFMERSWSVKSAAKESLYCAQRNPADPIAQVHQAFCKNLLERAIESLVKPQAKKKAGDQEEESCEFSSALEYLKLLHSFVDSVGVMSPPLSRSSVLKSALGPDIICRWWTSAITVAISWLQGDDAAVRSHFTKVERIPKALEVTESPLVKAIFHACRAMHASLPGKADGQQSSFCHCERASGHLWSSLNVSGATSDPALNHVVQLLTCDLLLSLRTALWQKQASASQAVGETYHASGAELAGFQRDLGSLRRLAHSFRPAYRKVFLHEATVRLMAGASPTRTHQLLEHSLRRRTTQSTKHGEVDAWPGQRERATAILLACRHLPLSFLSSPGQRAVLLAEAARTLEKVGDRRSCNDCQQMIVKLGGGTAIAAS
Procedure, shortened: (§3)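 Human HepG2 cells were incubated with test agents, including 10 µM atorvastatin alone or combined with conjugate. The mature form of SREBP-2 protein was then assessed.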

[15] = AUClast in Sprague-Dawley rat at 30 mg/kg, po administered as single dose measured up to 6 hrs post dose by LC/MS/MS analysis; conditions: in vivo
[16] = target: T2, Sterol regulatory element-binding protein 2 (Homo sapiens); conditions: HepG2, 10 uM
[17] = in vivo; conditions: Sprague-Dawley, rat, po, 30 mg/kg
[18] = system: Rattus norvegicus; experiment: Cmax in portal vein cannulated Sprague-Dawley rat assessed as (S)-N-(pyrrolidin-3-yl)nicotinamide at 30 mg/kg, po measured up to 140 mins; format: ADME, organism-based; parameters: dose 30 mg/kg, route oral; conditions: in vivo; procedure, shortened: as §1
[19] = system: Rattus norvegicus; experiment: Cmax in jugular vein cannulated Sprague-Dawley rat assessed as (S)-N-(pyrrolidin-3-yl)nicotinamide at 30 mg/kg, po measured up to 140 mins; format: ADME, organism-based; parameters: dose 30 mg/kg, route oral; conditions: in vivo; procedure, shortened: as §1
[20] = target: T2, Sterol regulatory element-binding protein 2 (Homo sapiens); experiment: Inhibition of SREBP2 in human HepG2 cells assessed as reduction of PCSK9 secretion at 50 uM after 16 hrs by ELISA; format: cell-based
Procedure, shortened: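 Human HepG2 cells were treated in culture. Secreted PCSK9 in the culture supernatant was quantified with a human-specific PCSK9 ELISA.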

[21] = Drug uptake in lysosomes of human HuH7 cells at 25 uM after 30 mins by LysoTracker/DAPI staining-based confocal microscopy; format: ADME, cell-based, Lysosome; conditions: huh-7, 0.5 h
[22] = Drug uptake in endoplasmic reticulum of human HuH7 cells at 25 uM after 30 mins by LysoTracker/DAPI staining-based confocal microscopy; format: ADME, cell-based; conditions: huh-7, 0.5 h; procedure, shortened: as §2
[23] = species on record: Mus musculus; experiment: Inhibition of NFkappaB in mouse RAW 264.7 cells at 78.7 uM preincubated for 2 hrs followed by LPS addition for 3 hrs by luciferase reporter gene assay relative to control; format: cell-based
[24] = target: T2, Sterol regulatory element-binding protein 2 (Homo sapiens); experiment: Induction of SREBP2 maturation in human HepG2 cells at 10 uM after overnight incubation by immunoblot analysis; format: cell-based; procedure, shortened: as §3

In the case of `NCCNC(=O)c1ccccc1O`, the Drug metabolism [1] was “metabolite_detected”.
With `CC/C=C\C/C=C\C/C=C\C/C=C\C/C=C\CCCC(=O)N(C)CCNC(=O)c1cccnc1` the Cmax [2] was 5060 ng/mL, the Cmax [3] was 400 ng/mL and the Cmax [4] was 11 ng/mL. The Cmax [5] was 28 ng/mL, the Cmax [6] was “BLD” and the Cmax [7] was “BLD”. For the same compound, the Drug uptake [8] was “Active”.
With `O=C(O)CNC(=O)c1ccccc1O` [SALICYLURIC ACID] the Drug metabolism [1] was “metabolite_detected”.
For `CC\C=C/C=C/C=C/C=C\CCCCCCCC(=O)NCCNC(=O)c1cccnc1`, the Drug uptake [9] was “Not Active”, the Drug uptake [10] was “Not Active” and the Drug uptake [11] was “Active”.
With `[2H]C([2H])([2H])C([2H])([2H])/C=C\C/C=C\C/C=C\C/C=C\C/C=C\CCCC(=O)NCCNC(=O)c1cccnc1` the Drug metabolism [12] was “tde”.
With `O=C(O)c1ccccc1O` [SALICYLIC ACID] the Drug metabolism [1] was “metabolite_detected” and the inhibition [13] was “Active”.
For `CC\C=C/C=C/C=C/C=C\CCCCCCCC(=O)NCCNC(=O)c1ccccc1O`, the Drug uptake [11] was “Active”.
For `O=C(O)c1cccnc1` [NIACIN], the inhibition [14] was “inactive”, the AUC(0-t) at 6 h [15] was 6980 ng·h/mL and the inhibition [16] was “inactive”. For the same compound, the Cmax at 6 h [17] was 7470 ng/mL.
For `CC/C=C\C/C=C\C/C=C\C/C=C\C/C=C\CCCC(=O)N1CCC(NC(=O)c2cccnc2)C1` (single isomer, unassigned), the Cmax [2] was 5320 ng/mL, the Cmax [3] was 564 ng/mL and the Cmax [4] was 13 ng/mL. For the same compound, the Cmax [5] was 11 ng/mL, the Cmax [18] was 73 ng/mL and the Cmax [19] was 35 ng/mL.
With `CC/C=C\C/C=C\C/C=C\C/C=C\C/C=C\CCCC(=O)O` the inhibition [20] was “inactive” and the inhibition [14] was “inactive”.
For `CC\C=C/C=C/C=C/C=C\CCCCCCCC(=O)O`, the Drug uptake [21] was “Not Active” and the Drug uptake [22] was “Not Active”.
In the case of `CC/C=C\C/C=C\C/C=C\C/C=C\C/C=C\C/C=C\CCC(=O)O`, the inhibition [23] was “Active”.
With `CC(C)c1c(C(=O)Nc2ccccc2)c(-c2ccccc2)c(-c2ccc(F)cc2)n1CC[C@@H](O)C[C@@H](O)CC(=O)O` the Activity [24] was “Active”.

— ChEMBL document CHEMBL3785029, “Synthesis and Characterization of Fatty Acid Conjugates of Niacin and Salicylic Acid” (J Med Chem, 2016)
